In brackets after ≈: the same amount, converted by molar mass.
Assays:
Assay type in all cases: functional
Conditions in all cases: read-out: ED50 (the source's name)
P388 = experiment: Cytotoxicity against mouse P388 cells
Outline: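 P-388 is a mouse lymphocytic leukemia line, supplied by J. M. Pezzuto (Purdue University), grown in culture and tested by the same previously described cytotoxicity procedure.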

A549 = experiment: Cytotoxicity against human A549 cells
Outline: (§1)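 Standard cytotoxicity procedure from earlier work. A549 is a human lung adenocarcinoma line and HT-29 a human colon adenocarcinoma line, both grown as cell cultures. Potency is given as ED50 in µg/mL.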

HT-29 = experiment: Cytotoxicity against human HT-29 cells; outline: as §1

Structure (SMILES)	EC50 (P388) [µg/mL]	EC50 (A549) [µg/mL]	EC50 (HT-29) [µg/mL]
C=C(C)/C=C/C[C@]1(C)/C=C/[C@@H](OC(=O)C=C(C)C)[C@]2(C)O[C@H]2CC/C(CO)=C\C1 [VIBSANIN R]	< 10	–	–
CC(=O)C[C@@H]1C(=O)C(CO)=CC[C@](C)(CCC(O)C(C)(C)O)[C@H]1/C=C/OC(=O)C=C(C)C (some centres not stated) [VIBSANIN W]	2.18 (≈ 4.84 µM)	5.6 (≈ 12.4 µM)	8.15 (≈ 18.1 µM)
C=C(C)C(O)CC[C@]1(C)/C=C/[C@@H](OC(=O)C=C(C)C)[C@]2(C)O[C@H]2CC/C(CO)=C\C1 (some centres not stated) [VIBSANIN S]	< 10	–	–
CC(C)=CC(=O)O[C@@H]1/C=C/[C@@](C)(C/C=C/C(C)(C)O)C/C=C(/C=O)CC[C@@H]2O[C@]21C [VIBSANIN T]	< 10	–	–
COC(C)(C)/C=C/C[C@]1(C)/C=C/[C@@H](OC(=O)C=C(C)C)[C@]2(C)O[C@H]2CC/C(CO)=C\C1 [VIBSANIN Q]	< 10	–	–
C=C(C)C(O)CC[C@]1(C)/C=C/C[C@]2(C)O[C@H]2CC/C(C=O)=C\C1 (some centres not stated) [VIBSANIN V]	< 10	–	–
CC(C)=CC(=O)O[C@@H]1/C=C/[C@@](C)(C/C=C/C(C)(C)O)C/C=C(/CO)CC[C@@H]2O[C@]21C [VIBSANIN P]	2.25 (≈ 5.38 µM)	4.62 (≈ 11 µM)	9.97 (≈ 23.8 µM)
CC(C)=CC(=O)O[C@@H]1/C=C/[C@@](C)(CCC(O)C(C)(C)O)C/C=C(/CO)C(=O)/C=C/[C@@]1(C)O (some centres not stated) [VIBSANIN U]	< 10	–	–

Source: ChEMBL document CHEMBL1146490, “New diterpenoids from Viburnum awabuki” (2004)
